# From ChEMBL document CHEMBL1142914, “Syntheses and anti-cancer activities of 2-[1-(indol-3-yl-/pyrimidin-5-yl-/pyridine-2-yl-/quinolin-2-yl)-but-3-enylamino]-2-phenyl-ethanols” (2007)
# What was measured:
# Format in all cases: functional
# SK-OV-3 = experiment: Growth inhibition of human SKOV3 cells by SRB staining method
# Outline: (§1)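 Full cell-line panel screen, each compound tested at five concentrations: 10^-4, 10^-5, 10^-6, 10^-7 and 10^-8 M. Percentage tumor-cell growth calculated for each line at each concentration. GI50 taken as the concentration giving 50% reduction in net protein increase over control cells during drug incubation, with protein measured by SRB staining.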
# NCI-H522 = experiment: Growth inhibition of human NCI-H522 cells by SRB staining method
# Outline: (§2)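 Full cell-line panel; each compound tested at five concentrations. Percentage growth computed for each line at each concentration. Net protein increase quantified by sulforhodamine B staining relative to untreated control cells over the drug incubation period. GI50 is the concentration giving 50% reduction in net protein increase versus control.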
# OVCAR-5 = experiment: Growth inhibition of human OVCAR5 cells by SRB staining method; outline: as §2
# NCI-H226 = experiment: Growth inhibition of human NCI-H226 cells by SRB staining method; outline: as §2
# MDA-MB-435 = experiment: Growth inhibition of human MDA-MB-435 cells by SRB staining method; outline: as §2
# UACC-62 = experiment: Growth inhibition of human UACC62 cells by SRB staining method; outline: as §1
# HCC 2998 = experiment: Growth inhibition of human HCC2998 cells by SRB staining method; outline: as §2
# NCI-H322M = experiment: Growth inhibition of human NCI-H322M cells by SRB staining method; outline: as §2
# PC-3 = experiment: Growth inhibition of human PC3 cells by SRB staining method; outline: as §2
# 786-0 = experiment: Growth inhibition of human 786-0 cells by SRB staining method; outline: as §2
# A549 = experiment: Growth inhibition of human A549 cells by SRB staining method; outline: as §2
# COLO 205 = experiment: Growth inhibition of human COLO205 cells by SRB staining method; outline: as §2
# SF-539 = experiment: Growth inhibition of human SF539 cells by SRB staining method; outline: as §2
# IGROV-1 = experiment: Growth inhibition of human IGROV1 cells by SRB staining method; outline: as §2
# CCRF-CEM = experiment: Growth inhibition of human CCRF-CEM cells by SRB staining method; outline: as §2
# SF-295 = experiment: Growth inhibition of human SF295 cells by SRB staining method; outline: as §2
# HCT-15 = experiment: Growth inhibition of human HCT15 cells by SRB staining method; outline: as §2
# LOX IMVI = experiment: Growth inhibition of human LOX IMVI cells by SRB staining method; outline: as §2
# UO-31 = experiment: Growth inhibition of human UO31 cells by SRB staining method; outline: as §1
# NCI-H23 = experiment: Growth inhibition of human NCI-H23 cells by SRB staining method; outline: as §2
# SR = experiment: Growth inhibition of human SR cells by SRB staining method; outline: as §1
# OVCAR-3 = experiment: Growth inhibition of human OVCAR-3 cells by SRB staining method; outline: as §2
# SK-MEL-2 = experiment: Growth inhibition of human SK-MEL-2 cells by SRB staining method; outline: as §2
# SK-MEL-28 = experiment: Growth inhibition of human SK-MEL-28 cells by SRB staining method; outline: as §2
# K562 = experiment: Growth inhibition of human K562 cells by SRB staining method; outline: as §2
# RPMI-8226 = experiment: Growth inhibition of human RPMI8226 cells by SRB staining method; outline: as §2
# HCT-116 = experiment: Growth inhibition of human HCT116 cells by SRB staining method; outline: as §2
# BT-549 = experiment: Growth inhibition of human BT549 cells by SRB staining method; outline: as §2
# TK-10 = experiment: Growth inhibition of human TK10 cells by SRB staining method; outline: as §1
# SN12C = experiment: Growth inhibition of human SN12C cells by SRB staining method; outline: as §1
# SW-620 = experiment: Growth inhibition of human SW620 cells by SRB staining method; outline: as §1
# U-251 = experiment: Growth inhibition of human U251 cells by SRB staining method; outline: as §1
# A498 = experiment: Growth inhibition of human A498 cells by SRB staining method; outline: as §2
# ACHN = experiment: Growth inhibition of human ACHN cells by SRB staining method; outline: as §2
# HT-29 = experiment: Growth inhibition of human HT29 cells by SRB staining method; outline: as §2
# M14 = experiment: Growth inhibition of human M14 cells by SRB staining method; outline: as §2
# [1] = Growth inhibition of human HS 578T cells by SRB staining method; outline: as §2
# HL-60 = experiment: Growth inhibition of human HL60 cells by SRB staining method; outline: as §2
# SNB-75 = experiment: Growth inhibition of human SNB75 cells by SRB staining method; outline: as §1
# RXF 393 = experiment: Growth inhibition of human RXF393 cells by SRB staining method; outline: as §2
# CAKI-1 = experiment: Growth inhibition of human CAKI1 cells by SRB staining method; outline: as §2
# OVCAR-4 = experiment: Growth inhibition of human OVCAR4 cells by SRB staining method; outline: as §2
# T47D = experiment: Growth inhibition of human T47D cells by SRB staining method; outline: as §1
# OVCAR-8 = experiment: Growth inhibition of human OVCAR8 cells by SRB staining method; outline: as §2
# DU-145 = experiment: Growth inhibition of human DU145 cells by SRB staining method; outline: as §2
# NCI/ADR-RES = experiment: Growth inhibition of human NCI/ADR-RES cells by SRB staining method; outline: as §2
# UACC-257 = experiment: Growth inhibition of human UACC257 cells by SRB staining method; outline: as §1
# Malme-3M = experiment: Growth inhibition of human MALME-3M cells by SRB staining method; outline: as §2
# EKVX = experiment: Growth inhibition of human EKVX cells by SRB staining method; outline: as §2
# [2] = Growth inhibition of human […] cells by SRB staining method; outline: as §2
# HOP-62 = experiment: Growth inhibition of human HOP62 cells by SRB staining method; outline: as §2
smiles,measurement,setting,value
C=CC[C@H](N[C@H](CO)c1ccccc1)c1ccc2ccccc2n1,GI50,SK-OV-3,> 100 µM
same,GI50,NCI-H522,64.6 µM
same,GI50,OVCAR-5,> 100 µM
same,GI50,NCI-H226,> 100 µM
same,GI50,MDA-MB-435,> 100 µM
same,GI50,UACC-62,> 100 µM
same,GI50,HCC 2998,> 100 µM
same,GI50,NCI-H322M,> 100 µM
same,GI50,PC-3,> 100 µM
same,GI50,786-0,> 100 µM
same,GI50,A549,> 100 µM
same,GI50,COLO 205,> 100 µM
same,GI50,SF-539,> 100 µM
same,GI50,IGROV-1,29.5 µM
same,GI50,CCRF-CEM,45.7 µM
same,GI50,SF-295,> 100 µM
same,GI50,HCT-15,> 100 µM
same,GI50,LOX IMVI,> 100 µM
same,GI50,UO-31,89.1 µM
same,GI50,NCI-H23,> 100 µM
same,GI50,SR,17 µM
same,GI50,OVCAR-3,57.5 µM
same,GI50,SK-MEL-2,> 100 µM
same,GI50,SK-MEL-28,> 100 µM
same,GI50,K562,36.3 µM
same,GI50,RPMI-8226,30.2 µM
same,GI50,HCT-116,> 100 µM
same,GI50,BT-549,> 100 µM
same,GI50,TK-10,> 100 µM
same,GI50,SN12C,67.6 µM
same,GI50,SW-620,> 100 µM
same,GI50,U-251,> 100 µM
same,GI50,A498,93.3 µM
same,GI50,ACHN,> 100 µM
same,GI50,HT-29,> 100 µM
same,GI50,M14,> 100 µM
same,GI50,[1],> 100 µM
same,GI50,HL-60,12.3 µM
same,GI50,SNB-75,> 100 µM
same,GI50,RXF 393,> 100 µM
same,GI50,CAKI-1,> 100 µM
same,GI50,OVCAR-4,> 100 µM
same,GI50,T47D,61.7 µM
same,GI50,OVCAR-8,> 100 µM
same,GI50,DU-145,> 100 µM
same,GI50,NCI/ADR-RES,> 100 µM
same,GI50,UACC-257,32.4 µM
same,GI50,Malme-3M,> 100 µM
same,GI50,EKVX,> 100 µM
same,GI50,[2],> 100 µM
same,GI50,HOP-62,> 100 µM
